Key:
[1] = MTT cell viability assay; assay type: cell-based, human; settings: human, A375 cells, Cell viability [%] @ 10 μM±SD
How it was run: (§1)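 A375 cells were kept in high-glucose DMEM with 10% heat-inactivated FBS, 2 mM L-glutamine and pen/strep. Cells were seeded at 0.5×10^5/well and exposed to 10 µM test compound for 48 h at 37 °C, 5% CO₂, then given MTT. Viability = 100(x−y)/(z−y), where x, y and z are absorbance of treated, resting and untreated cells. Mean ± SD, ≥3 experiments in triplicate.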

[2] = system: A375 cells; assay: MTT cell viability assay; assay type: cell-based, human; settings: 48 h
How it was run: as §1

[3] = target: IDO1 (Homo sapiens, UniProt P14902); assay: Cellular IDO1 inhibition; assay type: cell-based; settings: A375 cell line, IFN-γ, 48 h; for IDO cellular assay inhibition [%] @ 10 μM±SD: L-Kyn by HPLC; for IC50: IC50±SD [μM]
How it was run: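 A375 cells (0.5×10^5/well) were grown overnight, then given test compound (serial dilutions 0.01–30 µM, or single 10 µM) with human IFN-γ (500 U/mL final) and 0.1% DMSO for 48 h. Medium was deproteinized with 20% CCl₃COOH. L-Kyn was quantified by C18 HPLC at 330 nm against a calibration curve; % inhibition was taken versus basal levels. IC50s came from concentration-response curves, ≥3 experiments in triplicate.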

[4] = system: CYP (aminopyrine N-demethylase activity); assay: CYP inhibition: aminopyrine N-demethylase assay in rat liver microsomes; assay type: in vitro ADME; settings: rat liver microsomes, 1, 10 and 100 μM
How it was run: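 Aminopyrine N-demethylation by rat liver microsomes, with inhibition read as the […] after aminopyrine incubation. Ketoconazole served as the reference CYP inhibitor.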

[5] = target: holo-IDO1 (Homo sapiens, UniProt P14902); assay: Heme detection; assay type: binding; settings: 1 μM holo-IDO1, 120 min, 37 °C; VS9 different concentrations, epacadostat 20 μM
How it was run: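 1 µM holo-IDO1 in 100 mM potassium phosphate (pH 7.2) with 1 mM CHAPS was incubated with varying test-compound concentrations, or 20 µM reference inhibitor, for 120 min at 37 °C. Samples were diluted 100-fold, and free heme was measured with a hemin detection kit at 570 nm. Values are relative to untreated, mean of n=3 ± SD.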

[6] = In vitro metabolic stability in rat liver S9 fraction; assay type: in vitro ADME; settings: rat liver S9 with NADPH, 5 μM substrate, 37 °C
How it was run: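 Pooled male Sprague Dawley rat liver S9 (1.5 mg/mL final protein) was used in 50 mM Tris pH 7.4 with 3.3 mM MgCl₂, 1.3 mM β-NADP, 3.3 mM glucose 6-phosphate, 0.4 U/mL G6PDH and 1% acetonitrile. Test compound was 5 µM, shaken 60 min at 37 °C. Controls lacked S9 or cofactors. Reactions were stopped with ice-cold acetonitrile and centrifuged; residual substrate was measured.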

[7] = target: TDO (P1.TDO) (Homo sapiens, UniProt P48775); assay: IDO1 and TDO selectivity assay, P1.TDO cells; assay type: cell-based; settings: 10 μM, 16 h
How it was run: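 Mouse mastocytoma P815-derived P1.HTR cells, stably electroporated with a human TDO plasmid and selected in puromycin, grown in IMDM with 1 mM glutamine and penicillin/streptomycin, used at ≤10th passage. Cells incubated 16 h with 10 μM test compound; DMSO vehicle as control. Supernatant L-Kyn measured by HPLC-UV (C18 column) against a calibration curve, detection limit 0.05 μM. Triplicate.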

Chain of TDO (P1.TDO) (P48775 whole entry): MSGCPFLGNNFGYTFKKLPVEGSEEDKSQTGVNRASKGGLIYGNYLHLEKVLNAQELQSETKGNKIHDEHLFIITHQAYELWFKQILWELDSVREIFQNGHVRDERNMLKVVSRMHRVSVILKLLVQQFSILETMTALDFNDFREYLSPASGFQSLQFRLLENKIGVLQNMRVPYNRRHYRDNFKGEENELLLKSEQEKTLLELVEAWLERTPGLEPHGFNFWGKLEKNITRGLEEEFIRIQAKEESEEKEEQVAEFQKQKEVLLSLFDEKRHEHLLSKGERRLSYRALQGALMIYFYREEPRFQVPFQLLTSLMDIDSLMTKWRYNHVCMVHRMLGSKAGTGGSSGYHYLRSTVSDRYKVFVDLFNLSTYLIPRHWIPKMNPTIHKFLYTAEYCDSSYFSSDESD
Chain of IDO1 (P14902 whole entry): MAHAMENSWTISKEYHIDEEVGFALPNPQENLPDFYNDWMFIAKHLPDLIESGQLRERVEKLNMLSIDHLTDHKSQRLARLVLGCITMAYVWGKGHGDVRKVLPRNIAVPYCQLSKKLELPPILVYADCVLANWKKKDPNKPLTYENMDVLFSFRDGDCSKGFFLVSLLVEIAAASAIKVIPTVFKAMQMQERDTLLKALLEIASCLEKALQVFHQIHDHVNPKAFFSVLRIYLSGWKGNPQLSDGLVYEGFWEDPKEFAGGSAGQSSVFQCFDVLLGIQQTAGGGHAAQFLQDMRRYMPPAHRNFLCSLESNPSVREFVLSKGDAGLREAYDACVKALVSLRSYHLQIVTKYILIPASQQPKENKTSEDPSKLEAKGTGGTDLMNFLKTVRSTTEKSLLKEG
Chain of holo-IDO1 (P14902 whole entry): as above

## O=C(NCc1nnc2ccc(C(F)(F)F)cn12)c1ccc(O)c(Br)c1 [Compound 12, 3‐Bromo‐4‐hydroxy‐N‐((6‐(trifluoromethyl)‐[1,2,4]triazolo[4,3‐a]pyridin‐3‐yl)methyl)benzamide]
[1]
  viability at 48 h, 10 μM: 92 ± 12%

## 2‐Methyl‐3‐((pyridin‐3‐ylmethyl)amino)‐N‐((6‐(trifluoromethyl)‐[1,2,4]triazolo[4,3‐a]pyridin‐3‐yl)methyl)benzamide [Compound 11]
[2]
  Cell viability [%] @ 10 μM±SD: 91±12.7%
[3]
  IDO cellular assay inhibition [%] @ 10 μM±SD: 22±5%

## COc1cc(C)c(C(=O)NCc2nnc3ccc(C(F)(F)F)cn23)c(C)c1 [Compound 17, 4‐Methoxy‐2,6‐dimethyl‐N‐((6‐(trifluoromethyl)‐[1,2,4]triazolo[4,3‐a]pyridin‐3‐yl)methyl)benzamide]
[1]
  viability at 48 h, 10 μM: 89 ± 9.2%

## Cc1ccccc1-c1ccc(F)c(C(=O)NCc2nnc3ccc(C(F)(F)F)cn23)c1 [Compound 20, 4‐Fluoro‐2′‐methyl‐N‐((6‐(trifluoromethyl)‐[1,2,4]triazolo[4,3‐a]pyridin‐3‐yl)methyl)‐[1,1′‐biphenyl]‐3‐carboxamide]
[1]
  viability at 48 h, 10 μM: 100%

## O=C(NCc1nnc2ccc(C(F)(F)F)cn12)c1cc(Br)c(O)cc1O [Compound 13, 5‐Bromo‐2,4‐dihydroxy‐N‐((6‐(trifluoromethyl)‐[1,2,4]triazolo[4,3‐a]pyridin‐3‐yl)methyl)benzamide]
[1]
  viability at 48 h, 10 μM: 94 ± 2.8%

## O=C(NCc1nnc2ccc(C(F)(F)F)cn12)c1cc(-c2ccc(F)cc2)ccc1F [Compound 18, 4,4′‐Difluoro‐N‐((6‐(trifluoromethyl)‐[1,2,4]triazolo[4,3‐a]pyridin‐3‐yl)methyl)‐[1,1′‐biphenyl]‐3‐carboxamide]
[1]
  viability at 48 h, 10 μM: 88 ± 16.8%

## N#Cc1ccc(-c2ccc(F)c(C(=O)NCc3nnc4ccc(C(F)(F)F)cn34)c2)cc1 [Compound 19, 4′‐Cyano‐4‐fluoro‐N‐((6‐(trifluoromethyl)‐[1,2,4]triazolo[4,3‐a]pyridin‐3‐yl)methyl)‐[1,1′‐biphenyl]‐3‐carboxamide]
[1]
  viability at 48 h, 10 μM: 97 ± 2.1%

## O=C(NCc1nnc2ccccn12)c1cccc2cn[nH]c12 [Compound 42, N‐([1,2,4]Triazolo[4,3‐a]pyridin‐3‐ylmethyl)‐1H‐indazole‐7‐carboxamide]
[1]
  viability at 48 h, 10 μM: 100%

## COc1ccc(-c2ccc(F)c(C(=O)NCc3nnc4ccc(C(F)(F)F)cn34)c2)cc1 [Compound 21, 4‐Fluoro‐4′‐methoxy‐N‐((6‐(trifluoromethyl)‐[1,2,4]triazolo[4,3‐a]pyridin‐3‐yl)methyl)‐[1,1′‐biphenyl]‐3‐carboxamide]
[1]
  viability at 48 h, 10 μM: 78 ± 4.2%

## O=C(NCc1cccc2ccccc12)c1cccc2cn[nH]c12 [Compound 44, N‐(Naphthalen‐1‐ylmethyl)‐1H‐indazole‐7‐carboxamide]
[1]
  viability at 48 h, 10 μM: 99 ± 1%

## COc1cc(F)c(C(=O)NCc2nnc3ccc(C(F)(F)F)cn23)c(F)c1 [Compound 16, 2,6‐Difluoro‐4‐methoxy‐N‐((6‐(trifluoromethyl)‐[1,2,4]triazolo[4,3‐a]pyridin‐3‐yl)methyl)benzamide]
[1]
  viability at 48 h, 10 μM: 100 ± 5.2%

## CC(=O)N1CCN(c2ccc(OCC3COC(Cn4ccnc4)(c4ccc(Cl)cc4Cl)O3)cc2)CC1 (stereo not shown) [ketoconazole, reference compound]
[4]
  CYP inhibition (aminopyrine N-demethylase activity): strong inhibition of CYP

## NS(=O)(=O)NCCNc1nonc1C(=NO)Nc1ccc(F)c(Br)c1 [epacadostat, reference compound]
[5]
  levels of free heme after incubation with IDO1: did not increase the levels of free heme

## O=C(NCc1nnc2ccc(C(F)(F)F)cn12)c1c(F)ccc(Cl)c1Cl [Compound 15, 2,3‐Dichloro‐6‐fluoro‐N‐((6‐(trifluoromethyl)‐[1,2,4]triazolo[4,3‐a]pyridin‐3‐yl)methyl)benzamide]
[1]
  viability at 48 h, 10 μM: 100 ± 0.7%

## O=C(NCc1nnc2ccc3ccccc3n12)c1cccc2cn[nH]c12 [Compound 37, N‐([1,2,4]Triazolo[4,3‐a]quinolin‐1‐ylmethyl)‐1H‐indazole‐7‐carboxamide]
[1]
  viability at 48 h, 10 μM: 100 ± 4.1%
[3]
  IC50: 6.9 ± 0.8 µM

## COc1ccc(-c2ccc(F)c(C(=O)NCc3nnc4ccc(Cl)cn34)c2)cc1OC [Compound 32, N‐((6‐Chloro‐[1,2,4]triazolo[4,3‐a]pyridin‐3‐yl)methyl)‐4‐fluoro‐3′,4′‐dimethoxy‐[1,1′‐biphenyl]‐3‐carboxamide]
[1]
  viability at 48 h, 10 μM: 98 ± 9.3%

## Cc1ccc(Br)c(C)c1C(=O)NCc1nnc2ccc(C(F)(F)F)cn12 [Compound 14, 3‐Bromo‐2,6‐dimethyl‐N‐((6‐(trifluoromethyl)‐[1,2,4]triazolo[4,3‐a]pyridin‐3‐yl)methyl)benzamide]
[1]
  viability at 48 h, 10 μM: 100%

## Cc1ccc(-c2cccc(C(=O)NCc3nnc4ccc(C(F)(F)F)cn34)c2)cc1 [Compound 22, 4′‐Methyl‐N‐((6‐(trifluoromethyl)‐[1,2,4]triazolo[4,3‐a]pyridin‐3‐yl)methyl)‐[1,1′‐biphenyl]‐3‐carboxamide]
[1]
  viability at 48 h, 10 μM: 93 ± 9.8%

## O=C(NCc1nnc2ccc(Cl)cn12)c1cccc2cn[nH]c12 [Compound 30, N‐((6‐Chloro‐[1,2,4]triazolo[4,3‐a]pyridin‐3‐yl)methyl)‐1H‐indazole‐7‐carboxamide]
[1]
  viability at 48 h, 10 μM: 98 ± 7.4%

## N‐((6‐(Trifluoromethyl)‐[1,2,4]triazolo[4,3‐a]pyridin‐3‐yl)methyl)‐9H‐fluorene‐4‐carboxamide [Compound 10]
[2]
  Cell viability [%] @ 10 μM±SD: 90±14.8%
[3]
  IDO cellular assay inhibition [%] @ 10 μM±SD: 34±1%

## COc1ccc(-c2ccc(F)c(C(=O)NCc3nnc4ccc5ccccc5n34)c2)cc1 [Compound 40, N‐([1,2,4]triazolo[4,3‐a]quinolin‐1‐ylmethyl)‐4‐fluoro‐4′‐methoxy‐[1,1′‐biphenyl]‐3‐carboxamide]
[1]
  viability at 48 h, 10 μM: 97 ± 3.8%
[3]
  IC50: 3.4 ± 0.3 µM
[6]
  Residual peak area after RLS9 incubation (60 min): higher than 99%

## O=C(NCc1nnc2ccc3ccccc3n12)c1ccc(O)c(Br)c1 [Compound 38, N‐([1,2,4]Triazolo[4,3‐a]quinolin‐1‐ylmethyl)‐3‐bromo‐4‐hydroxybenzamide]
[1]
  viability at 48 h, 10 μM: 95 ± 7.1%
[3]
  IC50: 0.9 ± 0.02 µM
[7]
  Kyn levels in P1.TDO cells: not able to induce a reduction of Kyn levels in P1.TDO
[4]
  CYP inhibition (aminopyrine N-demethylase activity): did not significantly inhibit CYP at the tested concentrations

## COc1cc(C)c(C(=O)NCc2nnc3ccc4ccccc4n23)c(C)c1 [Compound 39, N‐([1,2,4]Triazolo[4,3‐a]quinolin‐1‐ylmethyl)‐4‐methoxy‐2,6‐dimethylbenzamide]
[1]
  viability at 48 h, 10 μM: 94 ± 6.3%
[3]
  IC50: 1.8 ± 0.2 µM
[7]
  Kyn levels in P1.TDO cells: not able to induce a reduction of Kyn levels in P1.TDO
[6]
  Residual peak area after RLS9 incubation (60 min): higher than 99%

## COc1ccc(-c2ccc(F)c(C(=O)NCc3nnc4ccc(C(F)(F)F)cn34)c2)cc1OC [Compound 25, 4‐Fluoro‐3′,4′‐dimethoxy‐N‐((6‐(trifluoromethyl)‐[1,2,4]triazolo[4,3‐a]pyridin‐3‐yl)methyl)‐[1,1′‐biphenyl]‐3‐carboxamide]
[1]
  viability at 48 h, 10 μM: 94 ± 2.1%
[3]
  IC50: 1.4 ± 0.5 µM
[7]
  Kyn levels in P1.TDO cells: not able to induce a reduction of Kyn levels in P1.TDO
[6]
  Residual peak area after RLS9 incubation (60 min): higher than 99%
[4]
  CYP inhibition (aminopyrine N-demethylase activity): low inhibition at 10 and 100 μM

## Cc1ccc(-c2ccc(F)c(C(=O)NCc3nnc4ccc(C(F)(F)F)cn34)c2)cc1C [Compound 24, 4‐Fluoro‐3′,4′‐dimethyl‐N‐((6‐(trifluoromethyl)‐[1,2,4]triazolo[4,3‐a]pyridin‐3‐yl)methyl)‐[1,1′‐biphenyl]‐3‐carboxamide]
[1]
  viability at 48 h, 10 μM: 95 ± 7.2%
[3]
  IC50: 2 ± 0.3 µM
[7]
  Kyn levels in P1.TDO cells: not able to induce a reduction of Kyn levels in P1.TDO
[6]
  Residual peak area after RLS9 incubation (60 min): higher than 99%

Source: article PMC9291769 (Chemmedchem, 2021)
